In PMC11382098 (RSC Advances, 2024):

System: Hs68 (human foreskin fibroblast) cells
Test: In vitro cytotoxicity
Assay type: cell-based
Settings: Hs68, read-out: IC50 (concentration necessary for 50% inhibition), Hs68 cells
Outline: (§1)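 Cells grown in DMEM with 10% FBS, penicillin/streptomycin, L-glutamine and 1 mM sodium pyruvate at 37 °C, 5% CO2. Seeded at 3 × 10^3 cells/well for 24 h, then exposed 72 h to test compound at 6.25, 12.5, 25, 50 and 100 μM; 5-FU as positive control. MTT 0.5 mg mL−1 for 3 h at 37 °C; formazan dissolved in DMSO, read at A570. Untreated cells set as 100% viability; IC50 given as mean ±SD, n = 3.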

Row | SMILES | IC50 [µM]
1 | O=c1[nH]cc(F)c(=O)[nH]1 [5-FU, 5-Fluorouracil] | 3.08 ± 0.4

System: human non-small-cell lung cancer cells (A549)
Test: In vitro cytotoxicity
Assay type: cell-based
Settings: not given
Outline: as §1

Row | SMILES | Cytotoxic activity against A549 cells (in words)
2 | Brc1ccc2nc(/C=C/c3ccco3)c(/C=C/c3ccco3)nc2c1 [Compound 4a, 6-Bromo-2,3-bis[(E)-2-(furan-2-yl)vinyl]quinoxaline] | exhibited cytotoxic activities
3 | Brc1ccc2nc(/C=C/c3cccs3)c(/C=C/c3cccs3)nc2c1 [Compound 4b, 6-Bromo-2,3-bis[(E)-2-(thiophen-2-yl)vinyl]quinoxaline] | exhibited cytotoxic activities
4 | COc1ccccc1/C=C/c1nc2ccc(Br)cc2nc1/C=C/c1ccccc1OC [Compound 4e, 6-Bromo-2,3-bis[(E)-2-methoxystyryl]quinoxaline] | exhibited cytotoxic activities
5 | Clc1cccc(/C=C/c2nc3ccc(Br)cc3nc2/C=C/c2cccc(Cl)c2)c1 [Compound 4g, 6-Bromo-2,3-bis[(E)-3-chlorostyryl]quinoxaline] | exhibited cytotoxic activities
6 | COc1ccc(/C=C/c2nc3ccc(Br)cc3nc2/C=C/c2ccc(OC)cc2)cc1 [Compound 4l, 6-Bromo-2,3-bis[(E)-4-methoxystyryl]quinoxaline] | exhibited cytotoxic activities
7 | O=[N+]([O-])c1ccc2nc(/C=C/c3cccc(Cl)c3)c(/C=C/c3cccc(Cl)c3)nc2c1 [Compound 5g, 2,3-Bis[(E)-3-chlorostyryl]-6-nitroquinoxaline] | exhibited cytotoxic activities

System: not listed separately
Test: Solubility observation
Assay type: physicochemical
Settings: compounds with two nitro groups

Row | SMILES | Solubility (in words)
8 | O=[N+]([O-])c1cccc(/C=C/c2nc3ccc(Br)cc3nc2/C=C/c2cccc([N+](=O)[O-])c2)c1 [Compound 4f, 6-Bromo-2,3-bis[(E)-3-nitrostyryl]quinoxaline] | reduced the solubility
9 | O=[N+]([O-])c1ccc(/C=C/c2nc3ccc(Br)cc3nc2/C=C/c2ccc([N+](=O)[O-])cc2)cc1 [Compound 4k, 6-Bromo-2,3-bis[(E)-4-nitrostyryl]quinoxaline] | reduced the solubility
10 | O=[N+]([O-])c1cccc(/C=C/c2nc3ccc([N+](=O)[O-])cc3nc2/C=C/c2cccc([N+](=O)[O-])c2)c1 [Compound 5f, 6-Nitro-2,3-bis[(E)-3-nitrostyryl]quinoxaline] | reduced the solubility
11 | O=[N+]([O-])c1ccc(/C=C/c2nc3ccc([N+](=O)[O-])cc3nc2/C=C/c2ccc([N+](=O)[O-])cc2)cc1 [Compound 5k, 6-Nitro-2,3-bis[(E)-4-nitrostyryl]quinoxaline] | reduced the solubility
